One block for each compound: values may come before it.
Assays:
Hs27 fibroblasts = assay: Cell viability MTT assay on Hs27 fibroblasts; format: cell-based, human; conditions: for cytotoxicity against Hs27 fibroblasts (in words): either human cell line
In short: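 In vitro viability screen on Hs27 human fibroblasts, the same cells that serve as hosts in the parasite proliferation assay. IC50 is reported with confidence intervals.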

HeLa wt cells = assay: Cell viability MTT assay on HeLa wt cells; format: cell-based, human; conditions: for cytotoxicity against HeLa cells (in words): either human cell line
[1] = Antioxidant ABTS decolorization assay; conditions: relative to ascorbic acid
In short: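 Antioxidant capacity is read as ABTS radical decolorization. It is expressed relative to ascorbic acid as ascorbic acid equivalents in mol mol–1. Values are given with standard deviation.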

[2] = Stability experiments in DMSO; format: physicochemical; conditions: up to 40 °C, over 24 h

SMILES: COc1cc(C)cc2oc(-c3ccc(C(F)(F)F)cc3)cc(=O)c12 [8ad, 5-Methoxy-7-methyl-2-(4-(trifluoromethyl)phenyl)-4H-chromen-4-one]
cytotoxicity against Hs27 fibroblasts (in words) (Hs27 fibroblasts): noncytotoxic
cytotoxicity against HeLa cells (in words) (HeLa wt cells): noncytotoxic

SMILES: COc1cc(OC)c2c(=O)cc(-c3ccc(C(F)(F)F)cc3)oc2c1 [8bd, 5,7-Dimethoxy-2-(4-(trifluoromethyl)phenyl)-4H-chromen-4-one]
cytotoxicity against Hs27 fibroblasts (in words) (Hs27 fibroblasts): noncytotoxic
cytotoxicity against HeLa cells (in words) (HeLa wt cells): noncytotoxic

SMILES: COc1ccc(-c2cc(=O)c3c(OC)cc(C)c(-c4c(C)cc(OC)c5c(=O)cc(-c6ccc(OC)cc6)oc45)c3o2)cc1 [9aa, rac-5,5′-Dimethoxy-2,2′-bis(4-methoxyphenyl)-7,7′-dimethyl-4H,4′H-[8,8′-bichromene]-4,4′-dione]
ascorbic acid equivalent antioxidant capacity (AEAC) [1]: 0.25 equiv ascorbic acid [mol mol^–1]

stability in DMSO [2]: stable
SMILES: COc1cc(C)c(-c2c(C)cc(OC)c3c(=O)cc(-c4ccc(N(C)C)cc4)oc23)c2oc(-c3ccc(N(C)C)cc3)cc(=O)c12 [9ac, rac-2,2′-Bis(4-(dimethylamino)phenyl)-5,5′-dimethoxy-7,7′-dimethyl-4H,4′H-[8,8′-bichromene]-4,4′-dione]
ascorbic acid equivalent antioxidant capacity (AEAC) [1]: 0.197 equiv ascorbic acid [mol mol^–

SMILES: COc1cc(C)c(-c2c(C)cc(OC)c3c(=O)cc(-c4ccc(C(F)(F)F)cc4)oc23)c2oc(-c3ccc(C(F)(F)F)cc3)cc(=O)c12 [9ad, rac-5,5′-Dimethoxy-7,7′-dimethyl-2,2′-bis(4-(trifluoromethyl)phenyl)-4H,4′H-[8,8′-bichromene]-4,4′-dione]
cytotoxicity against Hs27 fibroblasts (in words) (Hs27 fibroblasts): noncytotoxic
cytotoxicity against HeLa cells (in words) (HeLa wt cells): noncytotoxic

SMILES: COc1cc(OC)c2c(=O)cc(-c3ccc(C(F)(F)F)cc3)oc2c1-c1c(OC)cc(OC)c2c(=O)cc(-c3ccc(C(F)(F)F)cc3)oc12 [9bd, rac-5,5′,7,7′-Tetramethoxy-2,2′-bis(4-(trifluoromethyl)phenyl)-4H,4′H-[8,8′-bichromene]-4,4′-dione]
cytotoxicity against Hs27 fibroblasts (in words) (Hs27 fibroblasts): noncytotoxic
cytotoxicity against HeLa cells (in words) (HeLa wt cells): noncytotoxic

IC50 (HeLa wt cells; Homo sapiens, HeLa, 48 h, read-out: IC50 (HeLa)): > 100 µM
SMILES: Cc1cc(O)c2c(=O)cc(-c3ccc(N(C)C)cc3)oc2c1-c1c(C)cc(O)c2c(=O)cc(-c3ccc(N(C)C)cc3)oc12 [compound 11, rac-2,2′-Bis(4-(dimethylamino)phenyl)-5,5′-dihydroxy-7,7′-dimethyl-4H,4′H-[8,8′-bichromene]-4,4′-dione]
IC50 (Hs27 fibroblasts; Homo sapiens, HS27, 24 h, read-out: IC50 (Hs27)): > 200 µM
ascorbic acid equivalent antioxidant capacity (AEAC) [1]: 0.037 equiv ascorbic acid [mol mol^–
